Measurements published in ChEMBL document CHEMBL1154198, “Chemical genetics of Plasmodium falciparum” (Nature, 2010).

Experiments:
[1] = tested on: Plasmodium falciparum; assay: ST_JUDE: Plasmodium falciparum 3D7 EC50 (uM) as measured by SYBR green dye; assay type: functional, organism-based
[2] = tested on: Plasmodium falciparum; assay: ST_JUDE: Plasmodium falciparum K1 EC50 (uM) as measured by SYBR green dye; assay type: functional, organism-based
[3] = tested on: Plasmodium falciparum; assay: ST_JUDE: Cytotoxicity against Plasmodium falciparum 3D7; assay type: functional, organism-based
Procedure, shortened: (§1)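 Asexual P. falciparum grown in human erythrocytes, exposed to compounds for 72 h, and growth read as the DNA quantity in treated versus control cultures. Dose-response run at 12 concentrations from 10 μM to 5 nM.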

[4] = tested on: Plasmodium falciparum; assay: ST_JUDE: Cytotoxicity against Plasmodium falciparum K1; assay type: functional, organism-based; procedure, shortened: as §1
[5] = tested on: Plasmodium falciparum; assay: ST_JUDE: Cytotoxicity against Plasmodium falciparum V1/S; assay type: functional, organism-based
[6] = tested on: Toxoplasma gondii; assay: ST_JUDE: Growth inhibition of to Toxoplasma gondii, in human U-2OS cells, as measured by luciferase.; assay type: functional, organism-based; details: RH, U2OS
Procedure, shortened: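 T. gondii parasites engineered to express luciferase; drug sensitivity read by luminescence.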

[7] = tested on: Trypanosoma brucei; assay: ST_JUDE: Cytotoxicity using luciferase to measure ATP as an indicator of the viability of Trypanosoma brucei; assay type: functional, organism-based
[8] = tested on: Leishmania major; assay: ST_JUDE: Cytotoxicity using Alamar Blue to measure viability of Leishmania major; assay type: functional, organism-based
Procedure, shortened: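 L. major promastigotes; drug susceptibility read with Alamar Blue.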

[9] = ST_JUDE: Cytotoxicity using luciferase to measure ATP as an indicator of the viability of human foreskin fibroblast cells (BJ); assay type: toxicity, cell-based
[10] = ST_JUDE: Cytotoxicity using luciferase to measure ATP as an indicator of the viability of human epithelial hepatocellular carcinoma cells (HepG2); assay type: toxicity, cell-based
[11] = ST_JUDE: Cytotoxicity using luciferase to measure ATP as an indicator of the viability of human epithelial embryonic kidney cells (HEK293); assay type: toxicity, cell-based
[12] = ST_JUDE: Cytotoxicity using luciferase to measure ATP as an indicator of the viability of human Burkitt''s lymphoma lymphoblast cells (Raji); assay type: toxicity, cell-based
[13] = tested on: Plasmodium falciparum; assay: ST_JUDE: Cytotoxicity against Plasmodium falciparum Dd2; assay type: functional, organism-based
[14] = tested on: Plasmodium falciparum; assay: ST_JUDE: Cytotoxicity against Plasmodium falciparum W2; assay type: functional, organism-based
[15] = tested on: Plasmodium falciparum; assay: ST_JUDE: Cytotoxicity against Plasmodium falciparum SB-A6; assay type: functional, organism-based
[16] = tested on: Plasmodium falciparum; assay: ST_JUDE: Cytotoxicity against Plasmodium falciparum D10 transfected with yeast DHOD; assay type: functional, organism-based

Structure (SMILES) | EC50 [1] | EC50 [2] | EC50 [3] | EC50 [4] | EC50 [5] | EC50 [6] | EC50 [7] | EC50 [8] | EC50 [9] | EC50 [10] | EC50 [11] | EC50 [12] | EC50 [13] | EC50 [14] | EC50 [15] | EC50 [16]
C=CCn1c(=N)n(CC(O)c2ccc(Cl)c(Cl)c2)c2ccccc21 (centres undefined) | 334 nM | 181 nM | 1080 nM | 602 nM | 788 nM | > 24500 nM | 8340 nM | > 19100 nM | > 44700 nM | 16400 nM | 39200 nM | 26400 nM | 434 nM | 512 nM | 2530 nM | 2630 nM
COc1ccccc1/N=C1\C=C(NS(=O)(=O)c2ccc(C(C)C)cc2)c2ccccc2C1=O | 598 nM | 132 nM | 450 nM | 290 nM | 280 nM | > 18900 nM | 1790 nM | > 14800 nM | > 34500 nM | > 34500 nM | > 34500 nM | > 34500 nM | 627 nM | > 8870 nM | 190 nM | 343 nM
CC(C)c1ccc(S(=O)(=O)NC2=C/C(=N\c3ccc(O)cc3)C(=O)c3ccccc32)cc1 | 346 nM | 125 nM | 547 nM | 425 nM | 836 nM | > 19000 nM | 750 nM | > 14900 nM | 3580 nM | 2220 nM | 5470 nM | 3020 nM | 946 nM | 823 nM | 290 nM | 288 nM
CCCCCCn1c(=N)n(CC(O)COc2ccccc2C)c2ccccc21 (centres undefined) | 1260 nM | 715 nM | 2200 nM | 1430 nM | 2090 nM | 13900 nM | 3730 nM | > 23400 nM | 16800 nM | 6980 nM | 20300 nM | 12600 nM | 1110 nM | 1290 nM | 4670 nM | 6570 nM
CCOc1ccc(N(C(C)=O)C2=C(N(C)C)C(=O)c3ccccc3C2=O)cc1 | 5.5 nM | 7.5 nM | 2.7 nM | 3.5 nM | 5.5 nM | 10600 nM | 1240 nM | > 12900 nM | 11200 nM | 4820 nM | > 30200 nM | 354 nM | 6.3 nM | 8.5 nM | 1 nM | 1 nM
C=CC[n+]1c(C=C2C=CN(CC)C=C2)sc2ccccc21 | 425 nM | 305 nM | 1000 nM | > 7250 nM | 1270 nM | > 15500 nM | 1510 nM | 20.8 nM | > 28200 nM | > 28200 nM | > 28200 nM | 1240 nM | 696 nM | > 7250 nM | 1310 nM | 1290 nM
CCCCN(CCCC)CC(O)COc1ccccc1C(=O)Nc1ccccc1 (centres undefined) | 59 nM | 42.4 nM | 108 nM | 39.3 nM | 54.5 nM | > 29200 nM | 21300 nM | > 22800 nM | > 53200 nM | > 53200 nM | > 53200 nM | > 53200 nM | 69.2 nM | 202 nM | 144 nM | 163 nM
CN(C(=O)c1cc2c(s1)-c1ccccc1S(=O)(=O)C2)c1cccc(C(F)(F)F)c1 | 744 nM | 1250 nM | 350 nM | 356 nM | 684 nM | > 22400 nM | 18100 nM | > 17500 nM | > 40800 nM | > 40800 nM | > 40800 nM | > 40800 nM | 335 nM | 116 nM | 414 nM | 431 nM
C=CCN1C=CC=C/C1=C\c1sc2ccccc2[n+]1C | 1990 nM | 1200 nM | 1190 nM | 940 nM | > 9080 nM | > 19400 nM | 10700 nM | 50.3 nM | > 35400 nM | > 35400 nM | > 35400 nM | 8340 nM |  | 6160 nM | 2980 nM | 5690 nM
COC(=O)C1=CNC=C(C(=O)OC)C1c1ccc(Cl)c(Cl)c1 | 843 nM | 1670 nM | 772 nM | 1360 nM | 1780 nM | > 25100 nM | 17100 nM | > 19600 nM | > 45800 nM | > 45800 nM | > 45800 nM | > 45800 nM | 780 nM | 900 nM | > 11800 nM | > 11800 nM
